In the library only some 5.9% were active in any assay of this set; here they are far more common.
KDM4C inh: inhibitors of GASC-1 (KDM4C) histone demethylase, primary screen, biochemical, single concentration HTS | Lysine-specific demethylase 4C (Homo sapiens), Q9H3R0 | GST-KDM4C 2-372, H3K9me3 peptide, LANCE TR-FRET | inhibition, % at 12.5 µM | 96,000 tested, 0.15% active | AID 720574, 2013;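 active means mean replicate inhibition above about 25%, with at least 55% of replicates also reaching it, limit read from the data, passing the limit was not always enough; inconclusive means only one of those two conditions met; inactive means neither condition met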
Target sequence (Q9H3R0 2-372 limits assumed): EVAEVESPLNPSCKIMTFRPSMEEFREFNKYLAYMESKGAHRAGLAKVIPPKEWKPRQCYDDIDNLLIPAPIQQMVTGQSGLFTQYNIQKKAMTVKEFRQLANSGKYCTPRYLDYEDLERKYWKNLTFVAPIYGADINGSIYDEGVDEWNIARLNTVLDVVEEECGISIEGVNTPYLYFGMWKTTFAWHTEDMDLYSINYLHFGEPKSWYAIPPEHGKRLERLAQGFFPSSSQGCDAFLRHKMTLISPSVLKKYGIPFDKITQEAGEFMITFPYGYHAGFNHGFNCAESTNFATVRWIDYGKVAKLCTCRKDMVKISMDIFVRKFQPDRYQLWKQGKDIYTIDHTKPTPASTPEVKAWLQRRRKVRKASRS
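Assay system: GST-GASC-1 enzyme fragment 2-372 | Amount: 10 nM enzyme | Medium: HEPES buffer, pH 7.5, plus ascorbate | Reagent: H3K9me3 peptide substrate, Fe(II), 2-oxoglutarate | Doses: Single-point compound screen | Incubation: 30 min demethylation and 1 h detection at room temperature | Measured by: LANCE TR-FRET, excitation 340 nm, emissions 618 and 671 nm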
Pf Dd2 growth: P. falciparum Dd2 growth inhibitors, primary screen, SYBR Green fluorescence, single dose replicates; 94,000 tested, 2.3% active; activity change, % at 10 µM; 72 h; hits give low values; in the data active means activity change below about -80%; inconclusive means no clear call, values can overlap the other calls
IDH1 R132H inh: inhibitors of IDH1 R132H reductase, primary screen, biochemical, plate reader, single point | Isocitrate dehydrogenase [NADP] cytoplasmic (Homo sapiens), O75874 | diaphorase/resazurin fluorescence, 60 min | inhibition, % at 10 µM | 70,000 tested, 0.18% active | AID 624101, 2012; in the data active means inhibition above about 34%; inconclusive means no clear call, values can overlap the other calls; inactive means below about 11%;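 further: 0% = DMSO and 100% = no enzyme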
T cruzi growth-1: T. cruzi intracellular proliferation inhibitors, primary screen, cell-based, beta-gal Tulahuen parasites, NIH3T3 host, luminescence | AID 624255, 2012 | inhibition, % at 8.34 µM | 77,000 tested, 5.9% active | T. cruzi beta-gal in NIH3T3, GalScreen luminescence, 90 h;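 active means mean inhibition above about 93%, with at least 55% of replicates each passing it, limit read from the data, passing the limit was not always enough; inconclusive means only one of those two conditions holds; inactive means neither condition holds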
T cruzi growth-2: T. cruzi intracellular proliferation inhibitors, confirmation, cell-based, NIH3T3 host, beta-gal parasite, luminescence, cherry-pick; shares compounds with T cruzi growth-1; T. cruzi beta-gal in NIH3T3, GalScreen luminescence, 90 h; inhibition, % at 8.35 µM; 5,600 tested, 72% active; AID 651739, 2012;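 active means mean replicate inhibition above about 95% and at least 55% of replicates individually reaching it, limit read from the data; inconclusive means only one of the two criteria is met; inactive means neither criterion is met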
T cruzi growth-3: inhibitors of intracellular T. cruzi replication, confirmation, NIH3T3 host cells, beta-gal parasites, cherry-pick, set 2; 5,600 tested, 21% active; shares compounds with T cruzi growth-1; AID 651740, 2012; T. cruzi beta-gal in NIH3T3, GalScreen luminescence, 90 h; inhibition, % at 2.09 µM;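 active means mean inhibition above about 95%, with at least 55% of replicates also reaching it, limit read from the data; inconclusive means meets just one of the two conditions; inactive means meets neither condition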;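 further: plate controls were neutral control median for no effect and positive control median for full effect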
3T3 cytotox: cytotoxicity in mouse NIH/3T3 fibroblasts, confirmation, cytotoxicity control for T. cruzi proliferation inhibitor project, cell-based, cherry-pick, single point; AID 651742, 2012; shares compounds with T cruzi growth-1; NIH/3T3 viability, CellTiter-Glo ATP luminescence, 90 h; 5,600 tested, 14% active; cytotoxicity (signal decrease), % at 8.35 µM;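 active means mean signal decrease across replicates above about 35% based on untreated-well scatter, with enough replicates individually passing, limit read from the data; inconclusive means no rule stated though some were filed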;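 further: 0% = median of neutral control wells and 100% = median of positive control wells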
NIH3T3 tox 2: NIH/3T3 fibroblast cytotoxicity, confirmation, cytotoxicity control, cell-based, cherry-pick, single point, set 2; shares compounds with T cruzi growth-1; NIH/3T3 viability, CellTiter-Glo ATP luminescence, 90 h; inhibition, % at 24.9 µM; 5,600 tested, 56% active; AID 651744, 2012;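 active means mean loss of cell viability signal at or above a set limit, and enough replicates individually reaching it; inconclusive means meets only the mean limit or only the replicate share; inactive means meets neither condition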;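 further: 0% = median of neutral control wells and 100% = median of positive control wells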
Numbers without * were called inactive; ? = inconclusive; nt = no result shown.

SMILES	KDM4C inh	Pf Dd2 growth	IDH1 R132H inh	T cruzi growth-1	T cruzi growth-2	T cruzi growth-3	3T3 cytotox	NIH3T3 tox 2
C[C@@H]1CN([C@H](C)CO)C(=O)Cc2cc(NS(=O)(=O)c3ccccc3)ccc2O[C@@H]1CN(C)Cc1ccncc1	13	2	nt	50	nt	nt	nt	nt
CCCNC(=O)N1CCC2(CC1)CN(Cc1cccc(F)c1)[C@@H](CO)c1[nH]c3cc(OC)ccc3c12	1	-79	nt	nt	nt	nt	nt	nt
COCC#Cc1ccc([C@H]2[C@H](CO)N3CCCCN(S(=O)(=O)c4cccc(OC)c4)C[C@@H]23)cc1	0	-27	nt	108*	97*	39	13	?
O=C(c1cccc(F)c1)N1CCCCN2[C@@H](CO)[C@H](c3ccc(-c4ccccc4)cc3)[C@@H]2C1	-1	-11	nt	103*	105*	53	24	91*
Cc1noc(C)c1S(=O)(=O)Nc1cccc2c1O[C@H](CN(C)Cc1ccc(-c3ccccc3)cc1)[C@H](C)CN([C@H](C)CO)C2=O	0	-48	11	108*	54	29	-14	2
CO[C@@H]1CN(C)C(=O)c2ccc(NS(=O)(=O)CC(F)(F)F)cc2OC[C@H](C)N(C(=O)NC(C)C)C[C@@H]1C	0	nt	0	55	nt	nt	nt	nt
C[C@@H]1CN([C@@H](C)CO)S(=O)(=O)c2ccc(-c3ccc(F)cc3)cc2O[C@@H]1CN(C)Cc1cccc(F)c1	0	-22	-1	52	nt	nt	nt	nt
C[C@H](CO)N1C[C@H](C)[C@H](CN(C)S(C)(=O)=O)Oc2ccc(NS(=O)(=O)c3cn(C)cn3)cc2CC1=O	2	25	-3	15	nt	nt	nt	nt
C[C@@H]1CCCCO[C@@H](CN(C)S(=O)(=O)c2ccc(F)cc2)[C@H](C)CN([C@@H](C)CO)C(=O)c2cc(NS(=O)(=O)c3ccc(Cl)cc3)ccc2O1	0	-56	1	103*	95*	95	6	34*
C[C@@H]1CN([C@H](C)CO)S(=O)(=O)c2ccc(C#CC3CCCC3)cc2O[C@H]1CN(C)C(=O)Cc1ccncc1	-3	-69	nt	120*	101*	62	-4	99*
C[C@H](CO)N1C[C@H](C)[C@@H](CN(C)Cc2ccc(C(F)(F)F)cc2)OCCCC[C@H](C)Oc2ccc(NC(=O)Nc3cccc4ccccc34)cc2C1=O	-3	14	-2	?	99*	107*	23	4
Cc1ccc(S(=O)(=O)N2CC[C@@H]3[C@@H](CO)Nc4ccc(-c5ccccc5F)cc4[C@@H]32)cc1	-3	-54	nt	116*	100*	103*	15	17
CCCC#Cc1ccc2c(c1)O[C@@H](CN(C)Cc1cncnc1)[C@@H](C)CN([C@H](C)CO)S2(=O)=O	18	-13	1	50	nt	nt	nt	nt
C[C@@H]1CCCCO[C@H](CN(C)S(=O)(=O)c2ccc(Cl)cc2)[C@@H](C)CN([C@H](C)CO)C(=O)c2cc(NS(=O)(=O)c3ccc(Cl)cc3)ccc2O1	0	-15	3	32	nt	nt	nt	nt
COc1ccc(NC(=O)N(C)C[C@H]2Oc3ncc(C#CCN(C)C)cc3C(=O)N([C@@H](C)CO)C[C@H]2C)cc1	5	16	-3	nt	nt	nt	nt	nt
CCCN1[C@@H]2c3ccc(-c4ccccc4)c(=O)n3C[C@@H]2[C@@H](CO)[C@@H]1C(=O)N[C@@H](C)c1ccccc1	10	-39	nt	81	nt	nt	nt	nt
Cc1cccc(OCCCC(=O)Nc2ccc3c(c2)OCCO3)c1C	nt	nt	0	nt	nt	nt	nt	nt
C[C@H]1CCCCO[C@H](CN(C)Cc2ccc(Cl)c(Cl)c2)[C@@H](C)CN([C@@H](C)CO)C(=O)c2cc(NC(=O)Nc3ccc(F)cc3)ccc2O1	-2	-34	nt	102*	95*	112*	2	7
C[C@@H]1CN([C@H](C)CO)C(=O)c2cc(NS(C)(=O)=O)ccc2O[C@@H](C)CCCCO[C@H]1CN(C)Cc1ccncc1	-1	nt	2	31	nt	nt	nt	nt
COc1ccc(C#Cc2ccc3c(c2)O[C@H](CN(C)S(=O)(=O)c2ccccc2F)[C@H](C)CN([C@H](C)CO)S3(=O)=O)cc1	-2	-76	0	124*	109*	107*	-9	33*
C[C@H](CO)N1C[C@H](C)[C@H](CN(C)C(=O)C2CCCCC2)Oc2cc(C3=CCCCC3)ccc2S1(=O)=O	-2	-60	nt	116*	102*	86	21	107*
N#Cc1cccc(-c2ccc3c(c2)[C@H]2[C@H](CCN2C(=O)c2ccccc2F)[C@@H](CO)N3)c1	-1	2	nt	19	nt	nt	nt	nt
C[C@@H]1CN([C@H](C)CO)C(=O)c2cc(C#Cc3ccccc3)cnc2O[C@H]1CN(C)C(=O)c1ccccn1	-1	-24	0	111*	101*	62	11	30*
C[C@H](CO)N1C[C@H](C)[C@H](CN(C)Cc2cccc(C(F)(F)F)c2)Oc2ncc(C#Cc3ccc(F)cc3)cc2C1=O	0	-33	nt	nt	nt	nt	nt	nt
COc1cccc(-c2ccc3c(c2)O[C@@H](CN(C)C(=O)C2CC2)[C@H](C)CN([C@@H](C)CO)S3(=O)=O)c1	-2	-54	nt	72	nt	nt	nt	nt
SMILES	KDM4C inh	Pf Dd2 growth	IDH1 R132H inh	T cruzi growth-1	T cruzi growth-2	T cruzi growth-3	3T3 cytotox	NIH3T3 tox 2
Cc1noc(C)c1NC(=O)Nc1ccc2c(c1)C(=O)N(C)[C@H]1CC[C@@H](CC(=O)N[C@H]3CCN(Cc4ccccc4)C3)O[C@@H]1CO2	1	18	nt	104*	-23	14	0	-7
C[C@@H]1CN([C@@H](C)CO)C(=O)c2cc(C#CC(C)(C)O)cnc2O[C@H]1CN(C)Cc1ccccn1	2	69	1	nt	nt	nt	nt	nt
Cc1ccc(S(=O)(=O)N(C)C[C@@H]2OCCCC[C@H](C)Oc3ccc(NC(=O)Nc4ccc5c(c4)OCO5)cc3C(=O)N([C@H](C)CO)C[C@H]2C)cc1	-1	-75	4	nt	nt	nt	nt	nt
CCCC#Cc1ccc2c(c1)O[C@H](CN(C)C(=O)C1CCC1)[C@H](C)CN([C@H](C)CO)S2(=O)=O	0	-27	nt	?	?	62	29	57*
COCCNC(=O)C[C@H]1CC[C@H]2[C@@H](COC[C@H](O)CN2Cc2cccc(-c3ccncc3)c2)O1	-1	-7	nt	78	nt	nt	nt	nt
C[C@H]1CN([C@@H](C)CO)S(=O)(=O)c2ccc(C#Cc3ccccc3)cc2O[C@@H]1CN(C)C(=O)Nc1ccc2c(c1)OCO2	-1	-53	0	131*	106*	75	20	13

Screening results as filed in PubChem.
